According to paper PMC12667952 (bioRxiv, 2025):
Residue numbers refer to the chain shown, from its start. Entries after “also recorded” stand apart in the source; their conditions may differ. Like-named read-outs stand apart in the source and are kept apart here.

Tests used:
[1] = target: T1, hGlyT2^D633E (Homo sapiens, UniProt Q9Y345, D633E); assay type: cell-based
T1 sequence (Q9Y345 1-797 D633E): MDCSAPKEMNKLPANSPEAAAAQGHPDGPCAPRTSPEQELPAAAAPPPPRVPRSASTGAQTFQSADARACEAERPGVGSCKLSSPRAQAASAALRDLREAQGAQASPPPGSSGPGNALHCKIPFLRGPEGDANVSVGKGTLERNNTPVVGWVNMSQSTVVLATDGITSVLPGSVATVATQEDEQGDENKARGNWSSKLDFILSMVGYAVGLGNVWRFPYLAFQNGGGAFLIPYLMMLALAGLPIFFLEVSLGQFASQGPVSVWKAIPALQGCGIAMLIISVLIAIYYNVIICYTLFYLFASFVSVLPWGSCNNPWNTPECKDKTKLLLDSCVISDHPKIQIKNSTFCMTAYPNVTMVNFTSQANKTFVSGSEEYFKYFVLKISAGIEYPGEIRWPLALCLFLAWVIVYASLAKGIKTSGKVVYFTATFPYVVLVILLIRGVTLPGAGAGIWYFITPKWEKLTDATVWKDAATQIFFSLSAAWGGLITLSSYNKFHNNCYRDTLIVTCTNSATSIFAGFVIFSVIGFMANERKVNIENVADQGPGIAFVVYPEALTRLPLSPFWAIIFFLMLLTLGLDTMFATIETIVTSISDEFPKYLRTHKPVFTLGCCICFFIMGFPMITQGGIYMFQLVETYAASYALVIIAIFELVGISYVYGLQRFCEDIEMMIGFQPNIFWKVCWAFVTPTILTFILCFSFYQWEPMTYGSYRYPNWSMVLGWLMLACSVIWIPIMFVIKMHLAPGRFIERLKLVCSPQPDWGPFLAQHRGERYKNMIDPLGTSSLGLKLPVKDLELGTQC

[2] = test system: adenosine receptors; experiment: Cerep panel off-target selectivity screen, adenosine receptors; assay type: binding; conditions: 1 × 10^-5 M
[3] = test system: mice; experiment: Grip strength test; assay type: in vivo, mouse; conditions: 30 min post-injection
[4] = test system: PSNL mice; experiment: Mechanical allodynia; assay type: in vivo, mouse; conditions: 50 mg/kg i.p., 90 mins
[5] = test system: muscarinic receptors; experiment: Cerep panel off-target selectivity screen, muscarinic receptors; assay type: binding; conditions: 1 × 10^-5 M
[6] = target: T2, hGlyT2^W215F (Homo sapiens, UniProt Q9Y345, W215F); assay type: cell-based
T2 sequence (Q9Y345 1-797 W215F): T1 sequence (Q9Y345 1-797 D633E) with W215F, E633D

[7] = test system: histamine (H1); experiment: Cerep panel off-target selectivity screen, H1; assay type: binding; conditions: 1 × 10^-5 M
[8] = target: T3, hGlyT2^WT (Homo sapiens, UniProt Q9Y345); assay type: cell-based
T3 sequence (Q9Y345 1-797): T1 sequence (Q9Y345 1-797 D633E) with E633D

[9] = test system: CCI mice; experiment: Mechanical allodynia; assay type: in vivo, mouse; conditions: for Peak reduction of response rate to von Frey stimulus: 3 hours
Outline: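 CCI mice tested 14 days after surgery. […] A single 0.4 g von Frey filament (about 15% response in naïve mice) applied to the left hind plantar surface until it bent. Response rate recorded after dosing.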

Compound: CN(C)C1(CNC(=O)c2ccc3c(c2)CCN3C(=O)c2ccccc2)CCOCC1 [RPI-GLYT2–82, 1-benzoyl-N-((4-(dimethylamino)tetrahydro-2H-pyran-4-yl)methyl)indoline-5-carboxamide]
- IC50 [1]: > 10000 nM
- Reduction in potency of inhibition, D633E versus WT [1]: > 18 fold
- Activity at adenosine receptors [2]: inactive
- Grip strength (muscle weakness) ([3]; 50 mg/kg): not at 50 mg/kg
- Grip strength (muscle weakness) ([3]; 250 mg/kg, recovered at 60 minutes): transient deficits in the grip-strength test; also recorded: transient muscle weakness
- Peak reduction of response rate to von Frey stimulus [4]: 22.5%
- Activity at muscarinic receptors [5]: inactive
- IC50 [6]: > 10000 nM
- Activity at histamine H1 [7]: inactive
- IC50 [8]: 550 nM
- IC50 ([8]; IC50, inhibition of glycine transport currents, hGlyT2^WT, Xenopus oocytes, currents generated by EC50 (30 μM) glycine, n = 5): 554 nM
- Peak reduction of response rate to von Frey stimulus ([9]; CCI mice, 50 mg/kg i.p.): 30%
- Peak reduction of response rate to von Frey stimulus ([9]; CCI mice, 100 mg/kg i.p.): 42%
- Time of maximum efficacy, mechanical allodynia ([9]; CCI mice, 50 and 100 mg/kg i.p.): between 90 minutes and 3 hours post-administration
- Efficacy at alleviating mechanical allodynia compared to pregabalin ([9]; pregabalin 50 mg/kg): not as efficacious
